Results published in ChEMBL document CHEMBL1921722, “In vitro and in vivo evaluation of select kahalalide F analogs with antitumor and antifungal activities” (Bioorg Med Chem, 2011).
Active and inactive are the calls of the source.

Legend:
DU-145 [1] = test: Cytotoxicity against human DU145 cells by sulforhodamine B assay; format: functional
How it was run: (§1)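 Run by the NCI Developmental Therapeutics Program on its 60-line human tumour cell panel using the standard procedure. Compounds went through a single-concentration prescreen first, and those active by NCI criteria went on to a five-concentration growth-inhibition test. GI50 is the concentration that cuts growth of treated cells to half that of untreated control cells.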

UACC-62 [2] = test: Cytotoxicity against human UACC62 cells assessed as cell growth at 8 nM by sulforhodamine B assay relative to control; format: functional; settings: read-out: Activity
OVCAR-8 = test: Cytotoxicity against human OVCAR8 cells assessed as cell growth at 80 uM by sulforhodamine B assay relative to control; format: functional; settings: read-out: Activity
A549 [3] = test: Cytotoxicity against human A549 cells assessed as cell growth at 800 nM by sulforhodamine B assay relative to control; format: functional; settings: read-out: Activity
How it was run: (§2)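 Run at NCI in the DTP 60-cell-line human tumor panel by standard procedure. Compounds were first screened at a single concentration, then tested at five tenfold-spaced concentrations. GI50 is the concentration reducing treated-cell growth to half that of untreated controls; TGI is the concentration completely halting growth.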

SNB-19 = test: Cytotoxicity against human SNB19 cells assessed as cell growth at 80 uM by sulforhodamine B assay relative to control; format: functional; settings: read-out: Activity
KM12 [4] = test: Cytotoxicity against human KM12 cells assessed as cell growth at 80 nM by sulforhodamine B assay relative to control; format: functional; settings: read-out: Activity
EKVX = test: Cytotoxicity against human EKVX cells assessed as cell growth at 8 uM by sulforhodamine B assay relative to control; format: functional; settings: read-out: Activity
UACC-62 [5] = test: Cytotoxicity against human UACC62 cells assessed as cell growth at 80 nM by sulforhodamine B assay relative to control; format: functional; settings: read-out: Activity
A498 = test: Cytotoxicity against human A498 cells assessed as cell growth at 800 nM by sulforhodamine B assay relative to control; format: functional; settings: read-out: Activity; how it was run: as §2
UO-31 = test: Cytotoxicity against human UO31 cells by sulforhodamine B assay; format: functional
How it was run: (§3)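 NCI Developmental Therapeutics Program 60-cell-line human tumor panel screen, run at NCI. A single-concentration pre-screen was followed by a five-concentration dose-response in 10-fold steps. GI50 is the concentration that reduces growth of treated cells to half that of untreated control cells. TGI is the concentration that completely halts growth.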

DU-145 [6] = test: Cytotoxicity against human DU145 cells assessed as cell growth at 8 uM by sulforhodamine B assay relative to control; format: functional; settings: read-out: Activity; how it was run: as §2
RXF 393 [7] = test: Cytotoxicity against human RXF393 cells by sulforhodamine B assay; format: functional; how it was run: as §3
Malme-3M = test: Cytotoxicity against human MALME-3M cells assessed as cell growth at 80 nM by sulforhodamine B assay relative to control; format: functional; settings: read-out: Activity
SW-620 [8] = test: Antitumor activity against human SW620 cells xenografted in mouse assessed as tumor cell killing at 4.7 mg/kg, ip qd for 4 days by MTT assay; format: functional, organism-based; set-up: dose 4.7 mg/kg
How it was run: (§4)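 Hollow-fiber assay in mice. Tumor lines were grown in RPMI-1640 with 10% FBS and 2 mM glutamine. Cells at 2 × 10^6 cells/ml were loaded into 1 mm PVDF fibers (500,000 Da cutoff), heat-sealed at 2 cm and held 24–48 h at 37 °C, 5% CO2 before implantation. Compound was given IP. Fibers were collected the day after the fourth treatment for MTT (OD 540 nm, group means). A ≥50% cut in percent net growth versus vehicle counted as positive.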

IGROV-1 = test: Cytotoxicity against human IGROV1 cells assessed as cell growth at 800 nM by sulforhodamine B assay relative to control; format: functional; settings: read-out: Activity
HCC 2998 = test: Cytotoxicity against human HCC2998 cells assessed as cell growth at 8 uM by sulforhodamine B assay relative to control; format: functional; settings: read-out: Activity
U-251 [9] = test: Cytotoxicity against human U251 cells assessed as cell growth at 8 nM by sulforhodamine B assay relative to control; format: functional; settings: read-out: Activity
NCI-H23 = test: Cytotoxicity against human NCI-H23 cells by sulforhodamine B assay; format: functional; how it was run: as §3
HT-29 [10] = test: Cytotoxicity against human HT-29 cells assessed as cell growth at 8 uM by sulforhodamine B assay relative to control; format: functional; settings: read-out: Activity
SK-MEL-2 [11] = test: Cytotoxicity against human SK-MEL-2 cells assessed as cell growth at 8 uM by sulforhodamine B assay relative to control; format: functional; settings: read-out: Activity
MDA-MB-231 = test: Cytotoxicity against human MDA-MB-231 cells assessed as cell growth at 800 nM by sulforhodamine B assay relative to control; format: functional; settings: read-out: Activity
KM12 [12] = test: Cytotoxicity against human KM12 cells assessed as cell growth at 800 nM by sulforhodamine B assay relative to control; format: functional; settings: read-out: Activity
LOX IMVI = test: Cytotoxicity against human LOXIMVI cells by sulforhodamine B assay; format: functional; how it was run: as §3
U-251 [13] = test: Cytotoxicity against human U251 cells assessed as cell growth at 80 nM by sulforhodamine B assay relative to control; format: functional; settings: read-out: Activity
SK-MEL-28 = test: Cytotoxicity against human SK-MEL-28 cells assessed as cell growth at 800 nM by sulforhodamine B assay relative to control; format: functional; settings: read-out: Activity
SK-MEL-2 [14] = test: Cytotoxicity against human SK-MEL-2 cells by sulforhodamine B assay; format: functional; how it was run: as §3
K562 = test: Cytotoxicity against human K562 cells assessed as cell growth at 800 nM by sulforhodamine B assay relative to control; format: functional; settings: read-out: Activity
A549 [15] = test: Cytotoxicity against human A549 cells assessed as cell growth at 80 nM by sulforhodamine B assay relative to control; format: functional; settings: read-out: Activity; how it was run: as §2
OVCAR-3 = test: Antitumor activity against human OVCAR3 cells xenografted in mouse assessed as tumor cell killing at 4.7 mg/kg, ip qd for 4 days by MTT assay; format: functional, organism-based; set-up: dose 4.7 mg/kg; how it was run: as §4
HCT-15 = test: Cytotoxicity against human HCT15 cells assessed as cell growth at 80 nM by sulforhodamine B assay relative to control; format: functional; settings: read-out: Activity
HT-29 [16] = test: Cytotoxicity against human HT-29 cells by sulforhodamine B assay; format: functional; how it was run: as §1
M14 = test: Cytotoxicity against human M14 cells assessed as cell growth at 80 nM by sulforhodamine B assay relative to control; format: functional; settings: read-out: Activity
SW-620 [17] = test: Cytotoxicity against human SW620 cells assessed as cell growth at 80 uM by sulforhodamine B assay relative to control; format: functional; settings: read-out: Activity
RXF 393 [18] = test: Cytotoxicity against human RXF393 cells assessed as cell growth at 80 uM by sulforhodamine B assay relative to control; format: functional; settings: read-out: Activity
MDA-MB-435 = test: Cytotoxicity against human MDA-MB-435 cells assessed as cell growth at 8 uM by sulforhodamine B assay relative to control; format: functional; settings: read-out: Activity
UACC-257 = test: Cytotoxicity against human UACC257 cells assessed as cell growth at 800 nM by sulforhodamine B assay relative to control; format: functional; settings: read-out: Activity
SR = test: Cytotoxicity against human SR cells assessed as cell growth at 8 uM by sulforhodamine B assay relative to control; format: functional; settings: read-out: Activity

For `C/C=C1\NC(=O)[C@H](Cc2ccccc2)NC(=O)[C@@H](C(C)C)NC(=O)[C@@H]([C@@H](C)CC)NC(=O)[C@H](NC(=O)[C@H](NC(=O)[C@H](CCCNCc2ccc(F)c(C)c2)NC(=O)[C@H]2CCCN2C(=O)[C@H](NC(=O)[C@@H](NC(=O)[C@@H](NC(=O)[C@H](NC(=O)CCCC(C)C)C(C)C)[C@@H](C)O)C(C)C)C(C)C)[C@@H](C)CC)[C@@H](C)OC(=O)[C@H](C(C)C)NC1=O`, the LC50 (DU-145 [1]) was 468 nM, the GI50 (DU-145 [1]; read-out: GI50) was 123 nM and the TGI (DU-145 [1]; read-out: TGI) was 240 nM. It also gave a GI50 (DU-145 [1]; read-out: pGI50 (converted)) of 123 nM, a TGI (DU-145 [1]; read-out: pTGI (converted)) of 240 nM and a growth at 0.008 µM (UACC-62 [2]) of 103%. It also gave a growth at 80 µM (OVCAR-8) of 48%, a growth at 0.8 µM (A549 [3]) of -40% and a growth at 80 µM (SNB-19) of -66%. It also gave a growth at 0.08 µM (KM12 [4]) of 98%, a growth at 8 µM (EKVX) of -82% and a growth at 0.08 µM (UACC-62 [5]) of 104%. It also gave a growth at 0.8 µM (A498) of 96%, a GI50 (UO-31) of 1320 nM and a TGI (UO-31; read-out: pTGI (converted)) of 2630 nM. The growth at 8 µM (DU-145 [6]) was -100%, the GI50 (RXF 393 [7]) was 1350 nM and the LC50 (RXF 393 [7]) was 6.31 µM. The TGI (RXF 393 [7]; read-out: pTGI (converted)) was 2950 nM, the growth at 0.08 µM (Malme-3M) was 118% and the Activity (SW-620 [8]) was “inactive”. The growth at 0.8 µM (IGROV-1) was 48%, the growth at 8 µM (HCC 2998) was -87% and the growth at 0.008 µM (U-251 [9]) was 96%. It also gave a GI50 (NCI-H23) of 1410 nM, an LC50 (NCI-H23) of 5.25 µM and a TGI (NCI-H23; read-out: pTGI (converted)) of 2750 nM. The growth at 8 µM (HT-29 [10]) was -62%, the growth at 8 µM (SK-MEL-2 [11]) was -80% and the growth at 0.8 µM (MDA-MB-231) was 91%. It also gave a growth at 0.8 µM (KM12 [12]) of -55%, a GI50 (LOX IMVI) of 1480 nM and an LC50 (LOX IMVI) of 4.9 µM. The TGI (LOX IMVI; read-out: pTGI (converted)) was 2690 nM, the growth at 0.08 µM (U-251 [13]) was 100% and the growth at 0.8 µM (SK-MEL-28) was 75%. It also gave a GI50 (SK-MEL-2 [14]) of 1410 nM, a TGI (SK-MEL-2 [14]; read-out: pTGI (converted)) of 2690 nM and a growth at 0.8 µM (K562) of 107%. For the same molecule, the growth at 0.08 µM (A549 [15]) was 98%, the Activity (OVCAR-3) was “inactive” and the growth at 0.08 µM (HCT-15) was 103%. It also gave a GI50 (HT-29 [16]; read-out: GI50) of 164 nM, a GI50 (HT-29 [16]; read-out: pGI50 (converted)) of 162 nM and a growth at 0.08 µM (M14) of 99%. It also gave a growth at 80 µM (SW-620 [17]) of -80%, a growth at 80 µM (RXF 393 [18]) of -79% and a growth at 8 µM (MDA-MB-435) of -95%. For the same molecule, the growth at 0.8 µM (UACC-257) was 88% and the growth at 8 µM (SR) was -50%.
